In ChEMBL document CHEMBL1806430, “Novel aliphatic N-oxide of naphthalimides as fluorescent markers for hypoxic cells in solid tumor” (Eur J Med Chem, 2011) one finds Drug uptake, Ratio and K data, which are given here for six compounds.

Series [1] has as its system V79. Put plainly: Drug uptake in hypoxic-chinese hamster V79 379A cells assessed as accumulation of fluorescent N-Oxide 3-nitro-1,8-naphthalimide metabolites at 10^-4 M after 4.5 hrs by fluorescent microscopic analysis. Format: ADME, cell-based, Cricetulus griseus. The settings on record: 100 µM. The method in brief:
(§1)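 V79 379A cells grown as suspension cultures in Eagle's MEM (suspension-modified, Earle's salts) with 7.5% fetal calf serum. Compound added at 10^-4 M, DMSO 1% final or less. Incubated 4.5 h at 37 °C under nitrogen + 5% CO2 (hypoxic) or air + 5% CO2 (oxic). Cells centrifuged, PBS-washed, resuspended in PBS, then imaged by fluorescence microscopy, excitation 410 nm, 1000×.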

For series [2], the system named is V79. Nature of the series: Ratio drug uptake in chinese hamster V79 379A cells in hypoxic to oxic condition assessed as accumulation of fluorescent N-Oxide 3-nitro-1,8-naphthalimide metabolites at 10^-4 M after 4.5 hrs by fluorescent microscopic analysis. The settings on record: 100 µM. Format: ADME, cell-based, Cricetulus griseus. The method in brief: (§2)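 Hypoxic/oxic fluorescence ratio in V79 379A suspension cultures (MEM, 7.5% FCS). Cells given 10^-4 M compound (DMSO ≤1% final) at 37 °C under N2 + 5% CO2 or air + 5% CO2. Samples taken over a time course, centrifuged, PBS-washed and resuspended. Fluorescence read by microplate reader ("fluorescence scan ascent"); ratio taken at about 4.5 h.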

Series [3] has as its system V79. Nature of the series: Drug uptake in oxic-chinese hamster V79 379A cells assessed as accumulation of fluorescent N-Oxide 3-nitro-1,8-naphthalimide metabolite at 10^-4 M after 4.5 hrs by fluorescent microscopic analysis. The settings on record: 100 µM. Format: ADME, cell-based, Cricetulus griseus. The method in brief:
as §1

For series [4], the system named is V79. Put plainly: Ratio drug uptake in chinese hamster V79 379A cells in hypoxic to oxic condition assessed as accumulation of fluorescent N-Oxide Benzo[b]xanthene [2,1-c]naphthalimide metabolites at 10^-4 M after 4.5 hrs by fluorescent microscopic analysis. The settings on record: 100 µM. Format: ADME, cell-based, Cricetulus griseus. The method in brief:
as §2

The subject of a further series is Nucleic Acid. Nature of the series: Binding affinity to calf thymus DNA assessed as binding constant. Format: nucleic-acid assay. The conditions noted are these: Bos taurus. In short, it runs like this:
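Fluorescence titration: compound at 10 × 10^-6 M in 20 mM Tris–HCl pH 7.5 at room temperature, with calf thymus DNA added in rising amounts (0–400 × 10^-6 M). Excitation 460 nm; emission spectra recorded.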

For series [5], the system named is V79. Put plainly: Drug uptake in hypoxic-chinese hamster V79 379A cells assessed as accumulation of fluorescent N-Oxide 3-amino-1,8-naphthalimide metabolites at 10^-4 M after 4.5 hrs by fluorescent microscopic analysis. The settings on record: 100 µM. Format: ADME, cell-based, Cricetulus griseus. The method in brief:
as §1

For series [6], the system named is V79. Put plainly: Drug uptake in oxic-chinese hamster V79 379A cells assessed as accumulation of fluorescent N-Oxide 3-amino-1,8-naphthalimide metabolite at 10^-4 M after 4.5 hrs by fluorescent microscopic analysis. The conditions noted are these: 100 µM. Format: ADME, cell-based, Cricetulus griseus. The method in brief:
as §1

Series [7] relates to V79. Nature of the series: Ratio drug uptake in chinese hamster V79 379A cells in hypoxic to oxic condition assessed as accumulation of fluorescent N-Oxide 3-amino-1,8-naphthalimide metabolites at 10^-4 M after 4.5 hrs by fluorescent microscopic analysis. Format: ADME, cell-based, Cricetulus griseus. The settings on record: 100 µM. The method in brief:
as §2

The subject of series [8] is V79. Nature of the series: Ratio drug uptake in chinese hamster V79 379A cells in hypoxic to oxic condition assessed as accumulation of fluorescent N-Oxide Benzo[k,l]xanthene-3,4-naphthalimide metabolites at 10^-4 M after 4.5 hrs by fluorescent microscopic analysis. The settings on record: 100 µM. Format: ADME, cell-based, Cricetulus griseus. In short, it runs like this:
as §2

Series [9] relates to V79. Nature of the series: Drug uptake in hypoxic-chinese hamster V79 379A cells assessed as accumulation of fluorescent N-Oxide Benzo[k,l]thioxanthene-3,4-naphthalimide metabolites at 10^-4 M after 4.5 hrs by fluorescent microscopic analysis. The settings on record: 100 µM. Format: ADME, cell-based, Cricetulus griseus. The method in brief: as §1
Series [10] has as its system V79. Nature of the series: Drug uptake in oxic-chinese hamster V79 379A cells assessed as accumulation of fluorescent N-Oxide Benzo[k,l]thioxanthene-3,4-naphthalimide metabolite at 10^-4 M after 4.5 hrs by fluorescent microscopic analysis. The conditions noted are these: 100 µM. Format: ADME, cell-based, Cricetulus griseus. The method in brief: as §1
Series [11] concerns V79. Put plainly: Ratio drug uptake in chinese hamster V79 379A cells in hypoxic to oxic condition assessed as accumulation of fluorescent N-Oxide Benzo[k,l]thioxanthene-3,4-naphthalimide metabolites at 10^-4 M after 4.5 hrs by fluorescent microscopic analysis. Format: ADME, cell-based, Cricetulus griseus. The settings on record: 100 µM. The method in brief: as §2

For the compound `C[N+](C)([O-])CCN1C(=O)c2cccc3cc([N+](=O)[O-])cc(c23)C1=O`, the Drug uptake result in the series on V79 [1] was “Active”; in the series on V79 [3], “Not Active”. Moreover, the Ratio in the series with V79 [2] stood at 17.
With `C[N+](C)([O-])CCN1C(=O)c2cccc3c2c(cc2c4ccccc4sc32)C1=O`, the Ratio with V79 [4] is reported as 5.2.
For `CN(C)CCn1c(=O)c2ccc3sc4ccccc4c4ccc(c1=O)c2c34`, the K in the series on Nucleic Acid stood at 2.9 ×10⁵ /M.
Turning to `C[N+](C)([O-])CCN1C(=O)c2cccc3cc(N)cc(c23)C1=O`, the figures for the Drug uptake result with V79 [5] and in the series with V79 [6] were “Active” and “Not Active”, respectively. Further, the Ratio with V79 [7] was determined as 8.4.
For the compound `C[N+](C)([O-])CCn1c(=O)c2ccc3oc4ccccc4c4ccc(c1=O)c2c34`, in the series with V79 [8], the Ratio worked out at 1.5.
Turning to `C[N+](C)([O-])CCn1c(=O)c2ccc3sc4ccccc4c4ccc(c1=O)c2c34`, the K with Nucleic Acid stood at 6.62 ×10³ /M. Further, the values for the Drug uptake entry with V79 [9] and with V79 [10] were “Active” and “Not Active”, respectively. The Ratio in the series on V79 [11] is 1.75.
